Screening results (PubChem)
HER2 expr 66K = Her2 kinase expression inhibition | AID 645 | SKBR-3 HER2 protein level, AlphaScreen, 18-24 h; active compounds read low | 0.69% of 65,000 active | P04626 | HER2 level % of control, % at 10 µM;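 active = HER2 level under 5% of the carrier-only control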;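 also: 100% = DMSO carrier and 0% = 500 nM PU-H71 HSP90 inhibitor; lower value means stronger loss of Her2 protein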
Ecoli WT expand = E. coli BW25113 growth inhibition, expanded screen. OD600 absorbance. growth inhibition, % at 100 µM. 0.15% of 98,000 active. AID 710;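 active = growth inhibition above about 50% at one test dose, limit read from the data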;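 also: growth measured after 20 h incubation at 37 °C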
PostGolgi yeast = growth inhibition of a yeast mutant, post-Golgi transport screen | post-Golgi transport phenotypic cell assay | inhibition, % at 10 µM | AID 739 | 0.9% of 98,000 active;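 also: yeast cells grown in 1536-well plates; yeast grown about 18 h at 30C before absorbance read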
Ecoli tolC = growth inhibitors of E. coli BW25113 tolC mutant | 2.2% of 65,000 active | OD615 | AID 573 | growth inhibition, % at 10 µM (by protocol);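 active = growth inhibition at or above a cutoff equal to the mean over every tested compound plus 3 SD, cut at about 60% in these data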;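 also: growth measured after 20 h incubation at 37 °C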
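Test system: E. coli BW25113 ΔtolC::kan bacteria | Medium: Kanamycin-containing LB broth (50 µg/mL) | Dosing: One dose of 10 µM final | Times: 20 h incubation with compound, 37 °C | Detection: Optical density read at 615 nm | Read-out basis: Percent growth inhibition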
PostGolgi ctrl = yeast control strain growth, post-Golgi counter-screen; AID 738; inhibition, % at 10 µM; efflux-deficient yeast background strain, growth absorbance A615, 16 h; 5% of 98,000 active
An asterisk follows results filed as active; x = not tested or not shown. This is a sample that favours compounds with a hit; in the whole collection about 6.6% have one here. Rule as the data show it, unless noted: active = inhibition above about 30%; inactive = the rest.

SMILES	HER2 expr 66K	Ecoli WT expand	PostGolgi yeast	Ecoli tolC	PostGolgi ctrl
N#CC(C(=O)Nc1cccc(Cl)c1)=C1Nc2ccccc2N1	71	-8	-18	-14	13
O=C(Nc1ccccc1N1CCN(C(=O)c2ccc(Cl)cc2)CC1)c1ccc2c(c1)OCO2	94	-22	-5	29	20
O=C(NCCO)c1cccc(Nc2nc(-c3ccccc3)c3cc(Cl)ccc3n2)c1	x	3	5	x	49*
O=S(=O)(Cc1cccc(F)c1)c1c[nH]c2ccccc12	41	8	1	5	3
c1ccc(-c2nc3nc4ccccc4nc3n2Cc2ccco2)cc1	77	-4	-10	27	32*
O=C(CCN1CCOCC1)Nc1cccc(Br)c1	107	2	6	-5	3
O=C(CCCN1C(=O)c2cccnc2C1=O)N1CC(=O)N(CCc2ccccc2)C(=O)C1	116	3	7	-14	-1
CC(C)(C)C(=O)CN1CCN(C2c3ccccc3-c3ccccc32)CC1	x	-3	-3	x	5
Cc1nc(-c2cccc(NS(=O)(=O)c3ccc4ccccc4c3)c2)cs1	x	-22	8	x	39*
COc1ccc2nc(Nc3nc(C)c(CCC(C)C)c(=O)[nH]3)nc(C)c2c1	117	-4	-1	22	31*
CCOC(=O)C1=C(Cc2ccc(F)cc2)C(=O)c2ccccc2C1=O	x	9	0	x	24
O=C(NC1CCCCC1)c1sc(=S)n2c1[nH]c(=O)c1ccccc12	61	-11	-3	100*	56*
c1ccc(N2CCN(c3ncnc4c3oc3ccccc34)CC2)cc1	77	-15	-1	94*	35*
CCCCNC(=O)CS(=O)Cc1nc(-c2cccc(Cl)c2)oc1C (configuration not stated)	74	-10	3	6	-1
CC(C)(C)C(=O)NC(=S)Nc1ccccc1C(=O)Nc1ccccc1	x	1	-5	x	1
Nc1cc(-c2ccc(Br)cc2)nn1S(=O)(=O)c1cccc2nsnc12	x	-7	44*	x	83*
O=C(COc1ccc(-c2nnco2)cc1)NC1CCCc2ccccc21 (configuration not stated)	79	-1	-12	3	-8
Cc1cc(Nc2ccccc2)nc(-c2ccccc2O)n1	71	4	17	100*	37*
COC(=O)CCN(C)CCC(=O)OC	105	-3	-18	-10	13
Cc1ccc(-c2c3c(=O)n(C)c(=O)n(C)c3cn2N2CCOCC2)cc1	117	-8	-2	10	51*
CN(C)c1nc(OCC(=O)NC(C)(C)C)nc(N(C)C)n1	129	3	-5	13	5
CCN(CC)c1nc(SCC(=O)O)nc(N(CC)CC)n1	58	0	17	16	40*
N#CC(C#N)=Cc1cn(-c2ncc(C(F)(F)F)cc2Cl)c2ccccc12	x	-7	21	x	43*
Cc1cccc(N=c2oc3cc(O)ccc3cc2C(N)=O)c1	26	8	12	98*	18
CCOC(=O)c1sc(NC(=O)CCN2C(=O)c3cccc([N+](=O)[O-])c3C2=O)c(C(=O)OCC)c1C	x	-7	10	x	8
SMILES	HER2 expr 66K	Ecoli WT expand	PostGolgi yeast	Ecoli tolC	PostGolgi ctrl
COc1ccccc1Oc1cc(C#N)c(C#N)cc1-n1nnc2ccccc21	93	-19	-4	32	30*
Fc1ccc(-c2nnc3ccc(N4CCc5ccccc5C4)nn23)cc1	78	2	-3	23	59*
COCCN1C(=O)c2oc3ccccc3c(=O)c2C1c1cccc(O)c1 (configuration not stated)	92	-3	6	-9	32*
Cc1oc2c(C)c(O)ccc2c(=O)c1-c1cnn(-c2ccccc2)c1	x	0	5	x	3
COc1ccccc1-c1noc(-c2ccncc2)n1	106	3	16	9	-1
Cc1cc(C)c2cc(CN(CCO)C(=O)Nc3ccc(Cl)cc3)c(=O)[nH]c2c1	88	-4	5	-15	47*
O=C(N1CCC(O)(c2cccnc2)CC1)C12CC3CC(CC(C3)C1)C2	93	-2	-3	3	8
CCOP(=O)(c1ccccc1)c1nc(-c2ccc(F)cc2)oc1N1CCCCC1 (configuration not stated)	89	-2	-2	16	32*
CC1=C(C(=O)Nc2cccnc2)C(c2ccc(C(C)C)cc2)n2ncnc2N1 (configuration not stated)	92	-3	1	-6	7
O=C(c1cccs1)N1CCc2c([nH]c3ccccc23)C1c1ccc(Cl)cc1 (configuration not stated)	x	-3	1	x	30*
CCOc1nc(SCCOc2ccccc2)nc(N(C)C)n1	121	7	41*	2	5
O=C(Oc1ccc2ccccc2c1)c1ccco1	98	12	-6	7	27
CCCOc1ccc(-c2nc(C#N)c(NCCCn3ccnc3)o2)cc1	x	-2	-1	x	6
N/C(Cc1ccc(Cl)cc1)=N\OC(=O)c1cccc2ccccc12	x	8	82*	x	104*
CC(OC(=O)c1cccnc1SCc1cc(=O)n2ccccc2n1)c1ccccn1 (configuration not stated)	x	4	-5	x	10
Cc1nc(-n2nnc3ccccc32)c2c3c(sc2n1)CCCC3	72	4	2	46	32*
CCOc1ccccc1C1N(c2ccc(OC)cc2)C(=O)C2CCCN21 (configuration not stated)	108	-2	-2	-1	34*
CCOC(=O)n1c(=O)n(Cc2ccccc2Cl)c2ccccc21	x	3	8	x	47*
Cc1cccc(N2CCN(C(=O)c3cc4c(=O)n(C)c5ccccc5c4n3C)CC2C)c1 (configuration not stated)	61	-6	-2	53	37*
COC(=O)c1cccc(-n2nnnc2SCC(=O)Nc2nc3c(s2)CCCC3)c1	122	-5	1	84*	28
CC(CCc1ccccc1)NC(=O)/C=C/c1ccccc1 (configuration not stated)	x	-6	6	x	40*
O=c1c2c(nc3c(-c4cccc5ccccc45)c[nH]n13)CCC2	57	-2	-2	65*	-1
Cc1cccc(-c2nnc(-c3cccc(NC(=O)Cc4cccs4)c3)o2)c1	x	1	81*	x	26
O=C(CN1CCOCCOCCOCC1)Nc1ccccc1	x	2	-4	x	1
CCn1c2ccccc2c2cc(NS(=O)(=O)c3ccccc3C)ccc21	x	-12	4	x	23
COc1ccccc1NCC(O)Cn1c2ccccc2c2ccccc21 (configuration not stated)	x	-12	13	x	57*
CCN(CC)c1ccc(Nc2nc(N3CCOCC3)c3ccccc3n2)cc1	x	7	2	x	13
O=C(N/N=C/c1ccc[nH]1)c1sc2ccccc2c1Cl	x	4	-5	x	6
Cc1cccc(OCCn2c(-c3ccco3)nc3ccccc32)c1	x	-10	12	x	30*
